Experimental data as given in ChEMBL document CHEMBL2380239, “Novel ROS-activated agents utilize a tethered amine to selectively target acute myeloid leukemia” (Bioorg Med Chem Lett, 2013).

Legend:
[1] = tested on: HeLa; assay: Cytotoxicity against human HeLa cells after 48 hrs by MTT assay; format: functional, cell-based
[2] = Cytotoxicity against human MA9.3 cells after 48 hrs by MTT assay; format: functional, cell-based
Outline: (§1)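 Non-transformed human CD34+ blood stem/progenitor cells from umbilical cord blood were run alongside MA9.3, an AML line made by introducing the MLL-AF9 oncogene into human CD34+ cells. IC50 was determined on each cell type. Therapeutic index is the ratio between the MA9.3 and CD34+ IC50 values.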

[3] = Therapeutic index, ratio of IC50 for human CD34-positive blood stem/progenitor cells to IC50 for human MA9.3 cells; conditions: CD34-positive blood stem/progenitor cells versus MA9.3 cells, read-out: Ratio IC50
Outline: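 Cytotoxicity was measured in parallel on non-cancerous human CD34+ blood stem/progenitor cells (UCB) and on the MA9.3 AML line, which was made by introducing the MLL-AF9 oncogene into human CD34+ cells. The index is IC50 in CD34+ cells divided by IC50 in MA9.3, reported as mean ± error.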

[4] = Cytotoxicity against human CD34-positive blood stem/progenitor cells after 48 hrs by MTT assay; format: cell-based; outline: as §1

SMILES | IC50 [1] | IC50 [2] | selectivity ratio [3] | IC50 [4]
CN(CCCCOc1ccc(O)cc1)c1ccccc1 | 12 µM | – | – | –
CN(CCCCCOc1ccc(O)cc1)c1ccccc1 | 13 µM | – | – | –
CN(CCOc1ccc(O)cc1)Cc1ccccc1 | 33 µM | – | – | –
CN(C(=O)COc1ccc(O)cc1)c1ccccc1 | > 125 µM | – | – | –
CN(CCCOc1ccccc1)c1ccccc1 | > 125 µM | – | – | –
CCOc1ccc(O)cc1 [1-hydroxy-4-ethoxybenzene] | > 125 µM | – | – | –
O=C(O)CCCc1ccc(N(CCCl)CCCl)cc1 [CHLORAMBUCIL] | – | 8.7 µM | 1.3 | 11 µM
Nc1ccn([C@@H]2O[C@H](CO)[C@@H](O)[C@@H]2O)c(=O)n1 [CYTARABINE] | – | 0.92 µM | 0.6 | 0.59 µM
COc1cccc2c1C(=O)c1c(O)c3c(c(O)c1C2=O)C[C@@](O)(C(=O)CO)C[C@@H]3O[C@H]1C[C@H](N)[C@H](O)[C@H](C)O1 [DOXORUBICIN] | – | 0.086 µM | – | 0.076 µM
